Assay results as given in ChEMBL document CHEMBL1671778, “Synthesis and serotonin transporter activity of 1,3-bis(aryl)-2-nitro-1-propenes as a new class of anticancer agents” (Bioorg Med Chem, 2011).
Activity calls are given as the source filed them. The rule behind the calls is not given here.

Experiments:
[1] = test system: HEK293; assay: Cytotoxicity against human HEK293 cells assessed as decrease in cell viability after 48 hrs neutral red dye assay; format: functional, cell-based; settings: HEK293, 48 h
Procedure, shortened: (§1)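 5x10^4 cells/well grown to sub-confluence (24-36 h), then exposed to compound 48 h. Neutral red dye 3+1 h, solubilised in 50% ethanol/1% acetic acid, absorbance 540 nm (690 nm background). Viability as percent of vehicle-treated cells; pEC50 by non-linear sigmoidal regression over 4 concentrations, triplicate on two independent days. Controls 30 mM sodium azide, 2% Triton-X. HEK293-hSERT cells kept in Geneticin, used up to 30 passages.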

[2] = test system: SH-SY5Y; assay: Cytotoxicity against human SH-SY5Y cells expressing human SERT assessed as decrease in cell viability after 48 hrs neutral red dye assay; format: functional, cell-based
[3] = test system: DG-75; assay: Cytotoxicity against human chemoresistant DG75 cells expressing SERT assessed as decrease in cell viability 10 or 50 uM after 72 hrs Alamar blue assay; format: functional, cell-based; settings: DG-75, 72 h
Procedure, shortened: (§2)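 1-5x10^4 cells/200 µl given 10 or 50 µM for 24 h (MUTU-I, MDA-MB231, PBMC) or […]. Alamar Blue at 37 °C in the dark 4-6 h, then fluorescence read with 544/590 nm. Media-only background subtracted; untreated cells set as 100% viability. Mean of six points (triplicate, two independent days). PBMCs from a healthy donor, isolated by ficoll density separation.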

[4] = target: T1, Tyrosine-protein phosphatase non-receptor type 1 (Homo sapiens) (UniProt P18031); assay: Inhibition of human recombinant PTP1B in chemosensitive MUTU-I cells after 30 mins; format: cell-based
T1 sequence (whole entry): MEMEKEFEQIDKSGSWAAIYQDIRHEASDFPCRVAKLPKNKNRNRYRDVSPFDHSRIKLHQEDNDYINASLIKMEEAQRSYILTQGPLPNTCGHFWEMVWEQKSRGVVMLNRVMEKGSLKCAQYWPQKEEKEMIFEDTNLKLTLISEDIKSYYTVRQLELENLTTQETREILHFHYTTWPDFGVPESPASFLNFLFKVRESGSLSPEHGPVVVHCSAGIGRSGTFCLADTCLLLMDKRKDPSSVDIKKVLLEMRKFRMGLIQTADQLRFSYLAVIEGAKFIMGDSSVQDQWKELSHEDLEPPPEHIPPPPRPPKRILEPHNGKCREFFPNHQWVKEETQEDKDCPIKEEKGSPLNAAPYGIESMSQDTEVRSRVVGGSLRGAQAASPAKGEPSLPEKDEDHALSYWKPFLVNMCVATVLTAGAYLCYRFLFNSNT
Procedure, shortened: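 Recombinant PTP1B expressed in E. coli, incubated with compound and a phosphopeptide substrate for 30 min at 30 °C. Released phosphate detected by malachite green at 620 nm and quantified against a phosphate standard curve. Suramin as positive control.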

[5] = target: T2, Sodium-dependent serotonin transporter (Homo sapiens, UniProt P31645); settings: HEK293, at 100 µM
Target sequence in this assay (P31645 whole entry, looked up): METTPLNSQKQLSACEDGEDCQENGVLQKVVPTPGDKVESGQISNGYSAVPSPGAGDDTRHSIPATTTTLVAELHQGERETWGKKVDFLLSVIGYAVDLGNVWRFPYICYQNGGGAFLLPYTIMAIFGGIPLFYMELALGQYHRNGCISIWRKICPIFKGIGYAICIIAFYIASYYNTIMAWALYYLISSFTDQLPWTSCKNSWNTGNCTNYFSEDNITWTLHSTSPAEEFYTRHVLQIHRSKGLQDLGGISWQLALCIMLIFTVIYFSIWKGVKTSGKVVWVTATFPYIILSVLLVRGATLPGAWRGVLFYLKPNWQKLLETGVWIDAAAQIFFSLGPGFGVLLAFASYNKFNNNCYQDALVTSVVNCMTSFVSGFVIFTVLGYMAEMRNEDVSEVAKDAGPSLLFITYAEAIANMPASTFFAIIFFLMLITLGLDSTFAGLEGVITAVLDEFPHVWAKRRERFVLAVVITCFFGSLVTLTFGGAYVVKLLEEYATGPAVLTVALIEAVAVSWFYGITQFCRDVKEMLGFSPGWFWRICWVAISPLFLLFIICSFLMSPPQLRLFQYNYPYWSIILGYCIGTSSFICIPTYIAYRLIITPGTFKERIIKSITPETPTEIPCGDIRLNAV

[6] = Antiproliferative activity against human chemosensitive MUTU-I cells after 24 hrs Alamar blue assay; format: functional, cell-based
Procedure, shortened: (§3)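 Alamar Blue viability: 1-5x10^4 cells/well treated 24 h, then Alamar Blue (pre-warmed) 4-6 h at 37 °C in the dark. Fluorescence read at 590 nm (excitation 544 nm), background of medium plus dye subtracted, untreated cells = 100% viability. Miconazole 10 µM as cell-death control. Range 1 µM-1 mM, triplicate on two independent days. pEC50 from non-linear sigmoidal regression.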

[7] = test system: DG-75; assay: Antiproliferative activity against human DG75 cells after 24 hrs Alamar blue assay; format: functional, cell-based; settings: DG-75, 24 h; procedure, shortened: as §3
[8] = test system: MUTU-I; assay: Induction of apoptosis in human chemosensitive MUTU-I cells assessed as chromatin condensation and membrane bledding at 10 uM after 8 hrs; format: functional, cell-based
Procedure, shortened: (§4)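 Cells at 3x10^5 cells/mL exposed for 4 h or 8 h. 150 µl aliquots were cytocentrifuged onto slides (500 ×g, 2 min), air-dried, methanol-fixed, and stained with eosin Y and methylene blue. Morphology was examined by light microscopy at 60x.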

[9] = test system: MUTU-I; assay: Induction of apoptosis in human chemosensitive MUTU-I cells assessed as accumulation at G2/M phase after 2 to 8 hrs by propidium iodide FACS analysis relative to taxol; format: functional, cell-based
Procedure, shortened: (§5)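 750,000 MUTU-I cells per sample treated for the stated time, then harvested (300 ×g, 5 min), washed in ice-cold PBS and fixed overnight at 4 °C in 70% ethanol. Stained with RNase A and propidium iodide, 30 min at 37 °C in the dark. Flow cytometry counted 10,000 gated cells for cell-cycle phases. Taxol 10 µM as positive control.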

[10] = test system: MUTU-I; assay: Induction of apoptosis in human chemosensitive MUTU-I cells assessed as chromatin condensation and membrane bledding at 10 uM after 4 hrs; format: functional, cell-based; procedure, shortened: as §4
[11] = test system: MUTU-I; assay: Induction of apoptosis in human chemosensitive MUTU-I cells assessed as caspase 3/7 activation at 10 uM after 5 hrs; format: functional, cell-based
Procedure, shortened: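 Caspase 3/7 activity by homogeneous fluorogenic kit: 0.5x10^5 cells exposed to compound (10 µM) for 5 h, then 100 µl Z-DEVD-R110 substrate added. After 2 h, cleaved substrate measured at 521 nm (excitation 499 nm).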

[12] = test system: MUTU-I; assay: Induction of apoptosis in human chemosensitive MUTU-I cells assessed as caspase 3/7 activation at 10 uM after 4 hrs; format: functional, cell-based
[13] = test system: SH-SY5Y; assay: Antiproliferative activity against human SH-SY5Y cells after 24 hrs Alamar blue assay; format: functional, cell-based; procedure, shortened: as §3
[14] = target: Tubulin (Homo sapiens) (UniProt P68371+Q9H4B7+P0DPH7+P68366+Q13509+Q71U36+P04350+Q3ZCM7+P07437+P68363+Q9BQE3+Q6PEY2+Q13885+Q9BVA1+Q9BUF5); assay: Inhibition of tubulin polymerisation in human chemosensitive MUTU-I cells after 30 mins; format: cell-based
[15] = target: T2, Sodium-dependent serotonin transporter; settings: HEK293, at 1 µM
Target sequence in this assay (P31645 whole entry, looked up): as above

[16] = Induction of apoptosis in human chemosensitive MUTU-I cells assessed as accumulation at pre-G1 phase at 10 uM by propidium iodide FACS analysis; format: functional; procedure, shortened: as §5
[17] = test system: MUTU-I; assay: Induction of apoptosis in human chemosensitive MUTU-I cells assessed as induction of PARP cleavage at 10 uM after 8 hrs; format: functional, cell-based
Procedure, shortened: (§6)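 PARP cleavage by Western blot: 5x10^6 cells pelleted (500 ×g, 5 min), washed, and lysed in Laemmli buffer with protease inhibitors. Lysates run on 8% SDS-PAGE, transferred to PVDF, and probed with anti-PARP detecting full-length 113 kDa and cleaved 85 kDa forms. HRP secondary antibody, chemiluminescence detection.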

[18] = test system: MUTU-I; assay: Induction of apoptosis in human chemosensitive MUTU-I cells assessed as induction of PARP cleavage at 10 uM after 4 hrs; format: functional, cell-based; procedure, shortened: as §6
[19] = test system: HEK293; assay: Cytotoxicity against human HEK293 cells expressing human SERT assessed as decrease in cell viability after 48 hrs neutral red dye assay; format: functional, cell-based; settings: HEK293, 48 h; procedure, shortened: as §1
[20] = target: T2, Sodium-dependent serotonin transporter; assay: Inhibition of [3H]-serotonin reuptake at human SERT expressed in HEK293 cells after 15 to 20 mins by fluorescence neurotransmitter transporter assay; format: cell-based
Target sequence in this assay (P31645 whole entry): as the sequence (P31645 whole entry, looked up) above

[21] = test system: PBMC; assay: Cytotoxicity against human PBMC cells assessed as decrease in cell viability 10 or 50 uM after 24 hrs Alamar blue assay; format: cell-based; procedure, shortened: as §2

Structure (SMILES) | EC50 [1] | EC50 [2] | EC50 [3] | inhibition [5] | EC50 [6] | EC50 [7] | EC50 [13] | inhibition [15] | EC50 [19] | other results
CN(C)CCCC1(c2ccc(F)cc2)OCc2cc(C#N)ccc21 (configuration not stated) [CITALOPRAM] | 15.8 µM | 25.1 µM | 12.6 µM | – | – | – | – | – | – | –
O=[N+]([O-])/C(=C\c1ccc(Cl)cc1)Cc1ccc(Cl)cc1 | – | – | – | 23% | 1 µM | 12.6 µM | 2.51 µM | 0% | – | inhibition [4]: inactive; Activity [8]: Active; Activity [9]: Active; Activity [10]: Active; Activity [11]: Active; Activity [12]: Active; inhibition [14]: inactive; Activity [16]: 41%; Activity [17]: Active; Activity [18]: Active
CSc1ccc(C/C(=C/c2ccc(Cl)cc2)[N+](=O)[O-])cc1 | – | – | – | – | 3.16 µM | 7.94 µM | 20 µM | – | – | –
CCNC(Cc1ccc(SC)cc1)Cc1ccc(SC)cc1 | 1260 µM | 15.8 µM | 12.6 µM | 92% | – | – | – | 31% | 25.1 µM | IC50 [20]: 2.2 µM
CSc1ccc(CC(C)N)cc1 (configuration not stated) [4-METHYLTHIOAMPHETAMINE] | 20 µM | 631 µM | 316 µM | – | – | – | – | – | 25.1 µM | IC50 [20]: 0.2 µM
CSc1ccc(CC(N)Cc2ccc(SC)cc2)cc1 | 20 µM | 20 µM | 25.1 µM | 98% | 12.6 µM | 25.1 µM | 12.6 µM | 50% | 31.6 µM | IC50 [20]: 2.5 µM; Activity [21]: Toxic
OC(Cc1ccc2c(c1)OCO2)Cc1ccc2c(c1)OCO2 | – | – | – | – | 39.8 µM | 126 µM | 158 µM | – | – | –
O=[N+]([O-])/C(=C\c1ccc2c(c1)OCO2)Cc1ccc2c(c1)OCO2 | 7.94 µM | 15.8 µM | 1 µM | 36% | 3.16 µM | 50.1 µM | 31.6 µM | 15% | 12.6 µM | inhibition [4]: inactive; Activity [8]: Active; Activity [9]: Active; Activity [10]: Active; Activity [11]: Active; Activity [12]: Active; inhibition [14]: inactive; Activity [16]: 30%; Activity [17]: Active; Activity [18]: Active
ON=C(Cc1ccc2c(c1)OCO2)Cc1ccc2c(c1)OCO2 | – | – | – | – | 25.1 µM | 50.1 µM | 63.1 µM | – | – | –
COc1ccc(CC(Cc2ccc(OC)cc2)NC=O)cc1 | 31.6 µM | > 10000 µM | 1580 µM | 18% | 200 µM | 200 µM | 316 µM | 8% | 3980 µM | –
NC(Cc1ccc(Cl)cc1)Cc1ccc(Cl)cc1 | – | – | – | – | 0.158 µM | 25.1 µM | 5.01 µM | – | – | Activity [21]: Toxic
CC(N)Cc1ccc2c(c1)OCO2 (configuration not stated) [TENAMFETAMINE] | 316 µM | > 10000 µM | 2000 µM | – | – | – | – | – | 631 µM | IC50 [20]: 0.9 µM
O=[N+]([O-])/C(=C\c1ccc(Cl)cc1)Cc1ccc(Cl)cc1Cl | – | – | – | – | 3.16 µM | 3.16 µM | 25.1 µM | – | – | –
CSc1ccc(/C=C(/Cc2ccc(SC)cc2)[N+](=O)[O-])cc1 | – | – | – | 18% | 3.16 µM | 39.8 µM | 20 µM | 25% | – | inhibition [4]: inactive; Activity [8]: Active; Activity [9]: Active; Activity [10]: Active; Activity [11]: Active; Activity [12]: Active; inhibition [14]: inactive; Activity [16]: 50%; Activity [17]: Active; Activity [18]: Active
O=CNC(Cc1ccc2c(c1)OCO2)Cc1ccc2c(c1)OCO2 | > 10000 µM | > 10000 µM | 15.8 µM | 55% | 63.1 µM | 158 µM | 224 µM | 18% | 1580 µM | –
CC(=O)NC(Cc1ccc2c(c1)OCO2)Cc1ccc2c(c1)OCO2 | 3980 µM | > 10000 µM | 1260 µM | – | – | – | – | – | > 10000 µM | –
COc1ccc(CC(N)Cc2ccc(OC)cc2)cc1 | 31.6 µM | 20 µM | 20 µM | 65% | 794 µM | 398 µM | 20 µM | 11% | 25.1 µM | –
O=C(Cc1ccc2c(c1)OCO2)Cc1ccc2c(c1)OCO2 | 1260 µM | > 10000 µM | 3160 µM | – | 100 µM | 158 µM | 251 µM | – | 5010 µM | –
CNC(C)Cc1ccc2c(c1)OCO2 (configuration not stated) [MIDOMAFETAMINE] | 251 µM | > 10000 µM | 31.6 µM | – | – | – | – | – | 501 µM | IC50 [20]: 1.1 µM
CSc1ccc(CC(Cc2ccc(SC)cc2)NC(C)=O)cc1 | – | 3980 µM | 3980 µM | 28% | 158 µM | 398 µM | 15800 µM | 0% | 39.8 µM | –
NC(Cc1ccc2c(c1)OCO2)Cc1ccc2c(c1)OCO2 | 25.1 µM | 31.6 µM | 15.8 µM | 77% | 50.1 µM | 251 µM | 31.6 µM | 44% | 31.6 µM | IC50 [20]: 1.6 µM
COc1ccc(/C=C(/Cc2ccc(OC)cc2)[N+](=O)[O-])cc1 | – | – | – | 10% | 2.51 µM | 12.6 µM | 12.6 µM | 25% | – | inhibition [4]: inactive; Activity [8]: Active; Activity [9]: Active; Activity [10]: Active; Activity [11]: Active; Activity [12]: Active; inhibition [14]: inactive; Activity [16]: 32%; Activity [17]: Active; Activity [18]: Active
